These results are taken from ChEMBL document CHEMBL4811271, “Computer-aided design of 1,4-naphthoquinone-based inhibitors targeting cruzain and rhodesain cysteine proteases” (Bioorg Med Chem, 2021).

Activity calls are given as the source filed them. No cut-off for these calls is given here.

The target of test [1] is Rhodesain (Trypanosoma brucei rhodesiense) (UniProt Q95PM0). The experiment in a line: Inhibition of recombinant Trypanosoma brucei rhodesain at 100 uM using Z-FR-AMC as substrate by fluorimetric analysis relative to control. Put shortly:
(§1)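 Recombinant enzyme (cruzain expressed in-house; rhodesain donated) at 0.5 nM in 0.1 M sodium acetate pH 5.5 with 1 mM DTT and 0.01% Triton X-100. Compound pre-incubated with enzyme 10 min, then 2.5 µM Z-FR-AMC added. Fluorescence followed 5 min. Activity taken from initial rates against DMSO control, E64 as positive control. Screen at 100 µM. IC50 from ≥8 concentrations by nonlinear regression. Two independent experiments in triplicate.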

Test [2] concerns the target T1, Rhodesain (Trypanosoma brucei rhodesiense, UniProt Q95PM0). The experiment in a line: Inhibition of recombinant Trypanosoma brucei rhodesain using Z-FR-AMC as substrate preincubated for 10 mins followed by substrate addition measured for 5 mins by fluorimetric analysis relative to control. In a few lines: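 Recombinant rhodesain (0.5 nM) in 0.1 M sodium acetate pH 5.5 with 1 mM DTT and 0.01% Triton X-100, pre-incubated with compound for 10 min before adding 2.5 µM Z-FR-AMC. Fluorescence monitored 5 min. Initial rates compared with DMSO control. Screen at 100 µM; IC50 determined for compounds above 70% inhibition, from at least 8 concentrations, two independent experiments in triplicate.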

In test [3] the target is Rhodesain (Trypanosoma brucei rhodesiense) (UniProt Q95PM0). The experiment in a line: Reversible inhibition of recombinant Trypanosoma brucei rhodesain using Z-FR-AMC as substrate measured for 30 mins by fluorimetric analysis. In a few lines: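 Rhodesain at 100-fold final assay concentration incubated 30 min with compound at 10-fold its IC50. The mixture was then diluted 100-fold into buffer with 2.5 µM Z-FR-AMC, giving standard enzyme level and 0.1× IC50. AMC release was monitored continuously for 30 min and compared with vehicle control. E-64 served as irreversible reference.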

Test [4] addresses T1, Rhodesain. The experiment in a line: Inhibition of recombinant Trypanosoma brucei rhodesain using Z-FR-AMC as substrate by fluorimetric analysis relative to control. Put shortly:
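Rhodesain (recombinant, gift) 0.5 nM in 0.1 M sodium acetate pH 5.5 with 1 mM DTT and 0.01% Triton X-100. Z-FR-AMC substrate 2.5 µM, read by fluorescence over 5 min. Activity from initial rates versus DMSO control, with E64 as positive control. Two independent experiments in triplicate. IC50 from at least 8 concentrations by nonlinear regression.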

Test [5] has as its target Rhodesain (Trypanosoma brucei rhodesiense) (UniProt Q95PM0). As to the kind of experiment: Inhibition of recombinant Trypanosoma brucei rhodesain at 100 uM using Z-FR-AMC as substrate by fluorimetric analysis. Conditions: TDE = time-dependent effect. Put shortly:
as §1

Test [6] has as its target Cruzipain (Trypanosoma cruzi) (UniProt P25779). As to the kind of experiment: Inhibition of recombinant Trypanosoma cruzi cruzain at 100 uM using Z-FR-AMC as substrate preincubated for 10 mins followed by substrate addition measured for 5 mins by fluorimetric analysis relative to control. In a few lines: as §1
Test [7] has as its target Rhodesain (Trypanosoma brucei rhodesiense) (UniProt Q95PM0). The experiment in a line: Inhibition of recombinant Trypanosoma brucei rhodesain at 100 uM using Z-FR-AMC as substrate preincubated for 10 mins followed by substrate addition measured for 5 mins by fluorimetric analysis relative to control. Put shortly:
as §1

A further test addresses Cruzipain (Trypanosoma cruzi, UniProt P25779). The experiment in a line: Inhibition of recombinant Trypanosoma cruzi cruzain using Z-FR-AMC as substrate preincubated for 10 mins followed by substrate addition measured for 5 mins by fluorimetric analysis relative to control. Put shortly: as §1
The subject of a further test is Vero. As to the kind of experiment: Cytotoxicity against African green monkey Vero cells measured after 24 hrs. Conditions: Chlorocebus sabaeus. Format: functional.
The test system of another test is Trypanosoma cruzi. The experiment in a line: Antitrypanosomal activity against Trypanosoma cruzi Dm28c assessed as live parasite count measured after 72 hrs by optical microscopy. Format: functional. The conditions noted are these: read-out: LD50 (the source's name).
In test [8] the target is T1, Rhodesain. As to the kind of experiment: Binding affinity to Trypanosoma brucei rhodesain. In a few lines:
as §1

Test [9] deals with Rhodesain (Trypanosoma brucei rhodesiense) (UniProt Q95PM0). The experiment in a line: Inhibition of recombinant Trypanosoma brucei rhodesain at 0.1 uM using Z-FR-AMC as substrate by fluorimetric analysis relative to control.
The target is the same in test [10]. The experiment in a line: Inhibition of recombinant Trypanosoma brucei rhodesain at 0.1 uM using Z-FR-AMC as substrate preincubated for 10 mins followed by substrate addition by fluorimetric analysis relative to control.

What is called inhibition is the share of the control response that was lost under treatment. As a reminder, the IC50 is the concentration that gives 50% inhibition. As a reminder, the CC50 is the concentration giving 50% cytotoxicity. In general, Ki refers to the dissociation constant of the complex between target and ligand, obtained from inhibition or displacement.

Chain of Cruzipain (P25779 whole entry): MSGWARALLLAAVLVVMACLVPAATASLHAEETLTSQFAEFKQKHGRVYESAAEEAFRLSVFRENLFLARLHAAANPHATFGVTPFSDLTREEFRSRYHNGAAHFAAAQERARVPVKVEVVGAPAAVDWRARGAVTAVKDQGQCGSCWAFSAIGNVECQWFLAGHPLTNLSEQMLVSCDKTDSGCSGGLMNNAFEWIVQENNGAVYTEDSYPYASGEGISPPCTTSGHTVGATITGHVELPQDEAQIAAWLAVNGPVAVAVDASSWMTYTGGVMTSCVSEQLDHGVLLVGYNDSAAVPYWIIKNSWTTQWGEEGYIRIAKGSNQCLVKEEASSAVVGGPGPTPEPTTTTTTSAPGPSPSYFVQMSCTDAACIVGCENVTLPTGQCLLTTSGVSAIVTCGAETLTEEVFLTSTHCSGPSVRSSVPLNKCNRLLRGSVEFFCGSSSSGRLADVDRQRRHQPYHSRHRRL
Chain of Rhodesain (Trypanosoma brucei rhodesiense) (Q95PM0 1-450): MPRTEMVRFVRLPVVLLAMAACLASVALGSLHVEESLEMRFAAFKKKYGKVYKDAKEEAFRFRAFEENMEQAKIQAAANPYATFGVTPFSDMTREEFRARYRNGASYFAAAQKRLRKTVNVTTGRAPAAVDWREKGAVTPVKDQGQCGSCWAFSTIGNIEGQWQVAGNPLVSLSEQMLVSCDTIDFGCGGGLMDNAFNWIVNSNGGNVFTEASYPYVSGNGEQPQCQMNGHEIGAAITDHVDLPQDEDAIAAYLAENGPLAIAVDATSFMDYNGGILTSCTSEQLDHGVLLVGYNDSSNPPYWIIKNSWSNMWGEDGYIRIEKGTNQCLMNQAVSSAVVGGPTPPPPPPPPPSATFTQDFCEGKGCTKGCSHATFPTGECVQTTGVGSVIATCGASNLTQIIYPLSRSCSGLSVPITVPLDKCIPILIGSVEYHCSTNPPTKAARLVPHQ
T1 sequence (Q95PM0 whole entry): as the sequence (Q95PM0 1-450) above
Chain of Cruzipain (Trypanosoma cruzi) (P25779 123-467 limits assumed): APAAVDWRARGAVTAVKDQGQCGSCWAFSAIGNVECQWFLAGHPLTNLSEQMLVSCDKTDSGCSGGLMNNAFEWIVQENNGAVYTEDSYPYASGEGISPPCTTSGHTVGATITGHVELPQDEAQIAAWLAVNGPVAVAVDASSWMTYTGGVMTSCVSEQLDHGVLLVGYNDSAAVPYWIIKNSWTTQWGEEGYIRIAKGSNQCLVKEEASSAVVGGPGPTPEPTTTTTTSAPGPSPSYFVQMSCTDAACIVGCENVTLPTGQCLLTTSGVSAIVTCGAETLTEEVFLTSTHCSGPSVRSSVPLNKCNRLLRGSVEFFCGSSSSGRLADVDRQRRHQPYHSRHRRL

In the case of `O=C1C=C(O)C(=O)c2ccccc21` [LAWSONE], the inhibition is 27% in [1], “Tde” in [5], 58% in test [6] and 77% in test [7]. Besides, the half-inhibitory concentration (IC50) is 33 µM at Rhodesain [2] and over 100 µM on Rhodesain [4]. Also, in [3], the inhibition entry is “Active”.
Regarding `O=C(NNC1=CC(=O)c2ccccc2C1=O)c1ccncc1`, the inhibition in test [6] and in test [7] was 37% each time.
As to `O=C1C=C(Nc2ccc(S(=O)(=O)Nc3ccccn3)cc2)C(=O)c2ccccc21`, the inhibition was 48% in test [1], “Tde” in test [5], 95% in test [6] and 93% in test [7]. Besides, the values for the half-inhibitory concentration (IC50) on Rhodesain [2], at Cruzipain and on Rhodesain [4] were 1.8 µM, 6.3 µM and 30 µM, respectively. The inhibition entry in test [3] is “Active”.
For the compound `CC1(C)CCC2=C(O1)C1(CO1)c1ccccc1C2=O` (stereo not given), the CC50 with Vero was over 50 µM. Further, the LC50 in the test with Trypanosoma cruzi is under 3.1 µM.
`COC1=CC(=O)c2ccccc2C1=O`: the inhibition was found to be 32% in test [6] and 27% in test [7].
Take `CC(C)=CCC1=C(O)c2ccccc2/C(=N/NC(=O)c2ccncc2)C1=O`: the inhibition in test [1] is 73%; in test [6] it was 76%; in test [7] it was 87%. For the same compound, the 50% inhibitory concentration (IC50) on Rhodesain [2] worked out at 20 µM; on Cruzipain, 33 µM; on Rhodesain [4] it was 29 µM. Also, the inhibition result in test [3] is “Active”.
Turning to `O=C1C=C(Nc2ccccc2)C(=O)c2ccccc21`, the results for the inhibition in test [6] and in [7] were 48% and 61%, respectively.
`CC(NC1=CC(=O)c2ccccc2C1=O)c1ccccc1` (stereo not given): the inhibition in test [6] was 26%; in [7], 23%.
Take `O=C1C=C(Br)C(=O)c2ccccc21`: the inhibition in test [6] worked out at 51%; in [7] it was 50%.
`O=C1C(Cl)=C(Cl)C(=O)c2ccccc21`: the inhibition in test [6] was found to be 49%; in test [7], 56%.
On to `CC(C)C[C@H](NC(=O)[C@H](Cc1ccccc1)NC1=C(C#N)C(=O)c2ccccc2C1=O)C(=O)O`, for which, on Rhodesain [8], the Ki is 0.0005 µM.
For `CC(C)C[C@H](NC(=O)[C@H]1O[C@@H]1C(=O)O)C(=O)NCCCCN=C(N)N` [E-64], the IC50 stood at 0.0031 µM at Rhodesain [2] and 0.02 µM on Cruzipain. Also, the inhibition result in test [3] was “Active”. Besides, the inhibition in test [9] worked out at 7%; in [10], 95%.
As for `CC(C)=CCC1=C(O)c2ccccc2/C(=N/NC(N)=S)C1=O`, the inhibition in test [1] came out at 79%; in test [6] it was 83%; in [7], 82%. In addition, the IC50 was determined as 28 µM on Rhodesain [2], 34 µM on Cruzipain and 66 µM at Rhodesain [4]. Further, the inhibition result in test [3] is “Active”.
For `Cc1cc(NS(=O)(=O)c2ccc(NC3=CC(=O)c4ccccc4C3=O)cc2)no1`, the figures for the inhibition in test [6] and in test [7] were 6% and 1%, respectively.
`O=C1C=C(O)c2ccccc2/C1=N/NC(=O)c1ccncc1`: the inhibition in test [6] was determined as 66%; in test [7] it was 52%.
For the compound `CC(C)=CCC1=C(O)C(=O)c2ccccc2C1=O` [LAPACHOL], the inhibition was 18% in test [1], “Tde” in test [5], 35% in test [6] and 70% in test [7]. In addition, the figures for the IC50 on Rhodesain [2] and on Rhodesain [4] were 58 µM and over 100 µM, respectively. For the same compound, in [3], the inhibition entry was “Active”.
